A selection: hits, their analogues and other compounds. The true share with any hit is near 9.3%.
E coli WT exp = growth inhibitors of E. coli BW25113 wild type | OD600 absorbance | growth inhibition, % at 100 µM | hit rate 0.15% among 98,000 | AID 710;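 active = growth inhibition above about 50% at one test dose, limit read from the data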;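 note: growth measured after 20 h incubation at 37 °C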
tolC growth inh = growth inhibitors of E. coli BW25113 tolC mutant; OD615; growth inhibition, % at 10 µM (by protocol); hit rate 2.2% among 65,000; AID 573;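 active = growth inhibition at or above a cutoff equal to the mean over every tested compound plus 3 SD, cut at about 60% in these data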;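 note: growth measured after 20 h incubation at 37 °C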
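Doses: one dose of 10 µM final / Material: E. coli BW25113 ΔtolC::kan, tolC deletion mutant strain / Buffer or medium: LB with kanamycin 50 µg/mL / Evaluation: percent growth inhibition / Detection: optical density read at 615 nm / Incubation: 37 °C, 20 h exposure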
D1 mod = allosterically modulates the human D1 dopamine receptor; hit rate 5.9% among 58,000; B-score at 10 µM; HEK293 D1, CRE-luciferase, dopamine EC30 potentiation; actives deviate in either direction; AID 641; P21728;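 active = luminescence count or its row- and column-corrected plate score outside the 99.7% band of the plate's sample wells, on either side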
Target sequence (P21728 whole entry, looked up): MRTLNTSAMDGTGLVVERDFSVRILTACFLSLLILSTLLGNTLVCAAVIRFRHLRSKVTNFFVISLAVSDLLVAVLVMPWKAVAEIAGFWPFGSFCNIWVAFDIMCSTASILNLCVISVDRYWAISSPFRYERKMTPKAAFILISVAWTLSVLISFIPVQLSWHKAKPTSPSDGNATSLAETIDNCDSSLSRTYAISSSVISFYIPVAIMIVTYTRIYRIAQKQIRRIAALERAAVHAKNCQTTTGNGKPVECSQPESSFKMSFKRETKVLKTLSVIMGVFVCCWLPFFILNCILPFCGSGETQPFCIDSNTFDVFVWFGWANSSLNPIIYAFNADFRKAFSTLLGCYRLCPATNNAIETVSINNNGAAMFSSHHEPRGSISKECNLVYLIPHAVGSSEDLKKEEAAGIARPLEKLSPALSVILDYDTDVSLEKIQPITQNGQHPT
PostGolgi ctrl = inhibits growth of the yeast control strain | inhibition, % at 10 µM | AID 738 | efflux-deficient yeast background strain, growth absorbance A615, 16 h | hit rate 5% among 98,000
DAT uptake mod = modulates human dopamine transporter uptake under cocaine; Q01959; LLC-PK1 hDAT cells, [14C]-dopamine uptake with cocaine IC80; actives deviate in either direction; B-score at 10 µM; hit rate 1.3% among 110,000;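 active = Z score or B-score, a plate-position-corrected score, falls beyond the plate's 99.7% confidence bounds, in either direction; inactive = both scores lie inside the 99.7% bounds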;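 note: scored against the spread of the other compound wells on the same plate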
PostGolgi yeast = growth inhibition of a yeast mutant, post-Golgi transport screen; AID 739; inhibition, % at 10 µM; post-Golgi transport phenotypic cell assay; hit rate 0.9% among 98,000;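 note: yeast cells grown in 1536-well plates; yeast grown about 18 h at 30C before absorbance read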
Starred values were filed as active, the others as inactive. Cut-off read from the data, not from the text of the source, unless noted: active = inhibition above about 30%; inactive = the rest.

Screening Cn1c2ccccc2c2cc(C(=O)NNS(=O)(=O)c3ccc(F)cc3)sc21 returned E coli WT exp -3.0, PostGolgi ctrl 55.2*, DAT uptake mod 0.981 and PostGolgi yeast 14.9.
For Cc1cccc(-n2c(SCc3cc(=O)n4ccsc4n3)nc3ccccc32)c1 the results were E coli WT exp -10.0, tolC growth inh 14.5, D1 mod 3.33, PostGolgi ctrl 32.5* and PostGolgi yeast 5.0.
O=C(O)CN(c1ccccn1)S(=O)(=O)c1ccccc1 was read as E coli WT exp 1.0, PostGolgi ctrl -3.1, DAT uptake mod -0.813 and PostGolgi yeast -15.6.
`O=P(OC1CCCCC1)(OC1CCCCC1)C(O)c1ccccc1` (configuration not stated) gave E coli WT exp 3.0, PostGolgi ctrl 11.3, DAT uptake mod 0.106 and PostGolgi yeast 9.5.
Screening Cc1sc2ncnc(SCC(=O)N3CCC(c4noc5ccc(F)cc45)CC3)c2c1C returned E coli WT exp -3.0, PostGolgi ctrl 91.1* and PostGolgi yeast 82.5*.
For CC(C)c1ccc(CN2CC(C(=O)O)CC2=O)cc1 (configuration not stated) the results were E coli WT exp -13.0, PostGolgi ctrl -4.4, DAT uptake mod 1.84 and PostGolgi yeast -0.8.
For CC(=O)Nc1ccc(S(=O)(=O)N[C@H](C(=O)O)C(C)C)cc1 the results were E coli WT exp 1.0, tolC growth inh -2.9, PostGolgi ctrl -2.5, DAT uptake mod 0.0385 and PostGolgi yeast 3.0.
CCOC(=O)c1c(-c2ccccc2)oc2ccc(OC)cc12 was read as E coli WT exp 2.0, PostGolgi ctrl 30.9*, DAT uptake mod -0.797 and PostGolgi yeast 23.6.
For Cc1nn(-c2ccccc2)c2[nH]c(=O)c(CNCc3ccc4c(c3)OCO4)cc12 the results were E coli WT exp 2.0, tolC growth inh 93.2*, D1 mod -0.0573, PostGolgi ctrl -11.9, DAT uptake mod 0.731 and PostGolgi yeast 13.4.
`COc1cc(OC)c2c(O)c3c(c(-c4c5c(c(O)c6c(OC)cc(OC)cc46)CO[C@@H](C)[C@H]5O)c2c1)[C@H](O)[C@H](C)OC3` gave DAT uptake mod 1.62.
`NC(=O)C1(N2CCCCC2)CCN(c2nc(-c3ccc(Br)cc3)cs2)CC1` gave E coli WT exp 0.0, PostGolgi ctrl 60.4*, DAT uptake mod -1.5 and PostGolgi yeast 6.0.
`O=C(NC(=S)Nc1ccc(Cl)cn1)C(c1ccccc1)c1ccccc1` gave E coli WT exp -1.0, PostGolgi ctrl 33.6*, DAT uptake mod -0.0947 and PostGolgi yeast 29.5.
For Cn1c(=O)[nH]c(=O)c2[nH]c(CN3CCN(Cc4ccccc4)CC3)nc21 the results were tolC growth inh -18.1, D1 mod -4.28* and DAT uptake mod -0.757.
Screening Cc1ccc(S(=O)(=O)NC2CCCc3ccccc32)cc1C (configuration not stated) returned E coli WT exp -10.0, PostGolgi ctrl 8.6, DAT uptake mod 0.465 and PostGolgi yeast 4.4.
Screening Cc1ccc(S(=O)(=O)N2CCN(C3CCN(Cc4ccccc4)CC3)CC2)cc1 returned E coli WT exp 6.0, tolC growth inh -5.9, D1 mod 0.055, PostGolgi ctrl 23.8, DAT uptake mod -0.499 and PostGolgi yeast 69.6*.
Screening CNC(=O)COc1ncnc2sc(C)c(C)c12 returned E coli WT exp 5.0, PostGolgi ctrl 3.9, DAT uptake mod -0.697 and PostGolgi yeast 6.9.
For Cc1c(NC(=O)C(C)NCC2CCCO2)c(=O)n(-c2ccccc2)n1C (configuration not stated) the results were E coli WT exp 2.0, PostGolgi ctrl 5.4, DAT uptake mod -0.572 and PostGolgi yeast -4.1.
Nc1c(NCCC2=CCCCC2)c(=O)[nH]c(=O)n1Cc1ccccc1 was read as E coli WT exp 1.0, tolC growth inh 34.2, PostGolgi ctrl 7.0 and PostGolgi yeast 0.3.
Screening Cn1c(-c2ccc(F)cc2)cnc1NCc1ccccc1 returned E coli WT exp 21.0, tolC growth inh 22.9, D1 mod -3.36*, PostGolgi ctrl 6.1, DAT uptake mod 1.35 and PostGolgi yeast -0.2.
For COc1ccc2nc(SCC(=O)Nc3ccc(S(=O)(=O)Nc4onc(C)c4C)cc3)[nH]c2c1 the results were tolC growth inh 14.3, D1 mod -0.741 and DAT uptake mod -0.584.
For CN(C(=O)CSc1nc(-c2ccccc2)cn1N)C(c1ccccc1)c1ccccc1 the results were E coli WT exp -9.0, PostGolgi ctrl 47.5*, DAT uptake mod 0.612 and PostGolgi yeast -12.0.
For Cc1ccc2c(c1)SC1=NC(c3ccccc3)(C(F)(F)F)NC(=O)N12 (configuration not stated) the results were E coli WT exp 3.0, PostGolgi ctrl 17.1 and PostGolgi yeast 20.2.
`c1ccc(-c2oc3ncnc(NCCCN4CCOCC4)c3c2-c2ccccc2)cc1` gave E coli WT exp 11.0, tolC growth inh 28.8, D1 mod 2.05, PostGolgi ctrl 66.9*, DAT uptake mod 0.612 and PostGolgi yeast 14.6.
Screening Cc1nnsc1C(=O)NC1CCCCC1 returned E coli WT exp -1.0, PostGolgi ctrl 16.6, DAT uptake mod -0.671 and PostGolgi yeast -11.5.
`CCOC(=O)C1CCN(C(c2cccnc2)c2c(NC(=O)c3ccco3)sc(C)c2C)CC1` (configuration not stated) gave E coli WT exp -11.0, tolC growth inh 76.6*, D1 mod 0.346, PostGolgi ctrl 26.0 and PostGolgi yeast 13.2.
O=C(c1cc2ccccc2o1)c1cccs1 was read as E coli WT exp 2.0, tolC growth inh 22.4, D1 mod 1.49, PostGolgi ctrl 31.3*, DAT uptake mod -0.682 and PostGolgi yeast -2.0.
O=P(O)(CN1CCCCC1)C1CCCCC1O (configuration not stated) was read as tolC growth inh -13.1 and D1 mod -0.273.
`Cc1cccc(C)c1NC(=O)C(NC=O)c1ccc(N(C)C)cc1` (configuration not stated) gave E coli WT exp -1.0, tolC growth inh -10.5, D1 mod -0.0384, PostGolgi ctrl 3.4, DAT uptake mod 0.21 and PostGolgi yeast -6.5.
Screening Cc1ccccc1C(=O)N1CCN(c2ncnc3c2cnn3-c2ccccc2)CC1 returned E coli WT exp 4.0, PostGolgi ctrl -1.6, DAT uptake mod -5.34* and PostGolgi yeast 5.1.
For Brc1ccc2ncnc(NCc3ccccc3)c2c1 the results were E coli WT exp -4.0, PostGolgi ctrl 13.6, DAT uptake mod -0.98 and PostGolgi yeast 2.0.
Screening COC(=O)c1cccc(S(=O)(=O)N2CCN(c3nc4ccccc4s3)CC2)c1 returned E coli WT exp -7.0, tolC growth inh -25.1, D1 mod -2.77*, PostGolgi ctrl -2.6, DAT uptake mod 0.107 and PostGolgi yeast -3.4.

Source: PubChem BioAssay
